Measured values reported in ChEMBL document CHEMBL3407426, “Synthesis and biological evaluations of novel endomorphin analogues containing α-hydroxy-β-phenylalanine (AHPBA) displaying mixed μ/δ opioid receptor agonist and δ opioid receptor antagonist activities” (Eur J Med Chem, 2015).
Where a SMILES comes first, the peptide text is derived from it. [ ]: non-standard residue; d: D form. ξ: configuration not given here. Dmt = Cc1cc(O)cc(C)c1C[C@H](N)C(=O)O; ξTiq(1-COOH) = O=C(O)C1NCCc2ccccc21; β3hF = N[C@H](CC(=O)O)Cc1ccccc1

Molecular target: Mu-type opioid receptor (Homo sapiens) (UniProt P35372)
Sequence (P35372 whole entry): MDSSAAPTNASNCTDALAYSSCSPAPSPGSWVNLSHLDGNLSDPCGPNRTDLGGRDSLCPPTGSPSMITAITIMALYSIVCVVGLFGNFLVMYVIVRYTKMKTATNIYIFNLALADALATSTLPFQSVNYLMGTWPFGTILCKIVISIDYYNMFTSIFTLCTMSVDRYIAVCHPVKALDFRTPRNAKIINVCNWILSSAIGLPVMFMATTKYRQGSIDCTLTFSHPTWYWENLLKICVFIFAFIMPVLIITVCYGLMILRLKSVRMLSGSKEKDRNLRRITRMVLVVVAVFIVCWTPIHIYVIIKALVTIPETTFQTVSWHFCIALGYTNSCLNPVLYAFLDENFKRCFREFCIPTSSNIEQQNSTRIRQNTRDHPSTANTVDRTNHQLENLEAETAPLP
Test: Agonist activity at mu opioid receptor (unknown origin) expressed in HEK293 cells assessed as change in cell morphology at 3.3 uM measured over 30 mins by label free binding assay relative to DAMGO
Format: cell-based
Method in brief: (§1)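 Label-free biosensor (BIND) measuring cell spreading as increase in peak wavelength value. MOR in HEK293 cells, DOR in CHO cells, seeded 2 × 10⁴/well on fibronectin/collagen/albumin-coated plates and incubated overnight. Assay buffer was HBSS with 0.5–1% DMSO, equilibrated 30 min at room temperature before a baseline read. Compound added to a final 3.3 µM and read over 30 min. Response given as % of DAMGO 300 nM (MOR, n = 2) or DPDPE 10 nM (DOR, n = 4).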
In the case of `Cc1cc(O)cc(C)c1C[C@H](N)C(=O)N1CCc2ccccc2C1C(=O)N[C@@H](Cc1ccccc1)C(=O)N[C@@H](Cc1ccccc1)[C@H](O)C(N)=O` (some centres not stated), the Activity is reported as 51%. Work on `NC(=O)[C@H](Cc1ccccc1)NC(=O)[C@H](Cc1ccccc1)NC(=O)[C@@H]1CCCN1C(=O)[C@@H](N)Cc1ccc(O)cc1` [ENDOMORPHIN 2] yielded an Activity of 98%. `Cc1cc(O)cc(C)c1C[C@H](N)C(=O)N1CCc2ccccc2C1C(=O)N[C@@H](Cc1ccccc1)C(=O)N[C@@H](Cc1ccccc1)[C@@H](O)C(N)=O` (some centres not stated) gave an Activity of 52%. With `Cc1cc(O)cc(C)c1C[C@H](N)C(=O)N1CCc2ccccc2C1C(=O)N[C@@H](Cc1c[nH]c2ccccc12)C(=O)N[C@@H](Cc1ccccc1)C(N)=O` (some centres not stated) (H-[Dmt][ξTiq(1-COOH)]WF-NH2) the Activity was 43%. With `Cc1cc(O)cc(C)c1C[C@H](N)C(=O)N1CCc2ccccc2C1C(=O)N[C@@H](Cc1c[nH]c2ccccc12)C(=O)N[C@@H](Cc1ccccc1)[C@H](O)C(N)=O` (some centres not stated) the Activity was 50%.

Tested on: not listed separately
Test: Half life in rat brain homogenate at 10 uM
Format: ADME, tissue-based
Method in brief: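 Peptide at a final 10 µM in rat brain homogenate (protein 21.2 mg/mL), incubated at 37 °C. Aliquots quenched in acetonitrile with internal standard in triplicate, centrifuged, and analysed by LC-MS/MS in MRM mode. Half-life from pseudo-first-order loss of the analyte/internal-standard ratio; mean of at least three experiments ± SEM.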
In the case of `NC(=O)C[C@H](Cc1ccccc1)NC(=O)[C@H](Cc1c[nH]c2ccccc12)NC(=O)[C@@H]1CCCN1C(=O)[C@@H](N)Cc1ccc(O)cc1`, the half-life at 10 µM is reported as 4.57 min. In the case of `Cc1cc(O)cc(C)c1C[C@H](N)C(=O)N1CCc2ccccc2C1C(=O)N[C@H](CC(=O)N[C@@H](Cc1ccccc1)C(N)=O)Cc1ccccc1` (stereo partly drawn) (H-[Dmt][ξTiq(1-COOH)][β3hF]F-NH2), the half-life at 10 µM is reported as > 120 min. `Cc1cc(O)cc(C)c1C[C@H](N)C(=O)N1CCc2ccccc2C1C(=O)N[C@@H](Cc1ccccc1)C(=O)N[C@@H](Cc1ccccc1)[C@H](O)C(N)=O` (some centres not stated) gave a half-life at 10 µM of 49 min. `NC(=O)[C@H](Cc1ccccc1)NC(=O)[C@H](Cc1ccccc1)NC(=O)[C@@H]1CCCN1C(=O)[C@@H](N)Cc1ccc(O)cc1` [ENDOMORPHIN 2] gave a half-life at 10 µM of 0.75 min. Work on `Cc1cc(O)cc(C)c1C[C@H](N)C(=O)N1CCc2ccccc2C1C(=O)N[C@@H](Cc1ccccc1)C(=O)N[C@@H](Cc1ccccc1)[C@@H](O)C(N)=O` (some centres not stated) yielded a half-life at 10 µM of 82.6 min. Work on `Cc1cc(O)cc(C)c1C[C@H](N)C(=O)N1CCc2ccccc2C1C(=O)N[C@@H](Cc1c[nH]c2ccccc12)C(=O)N[C@@H](Cc1ccccc1)C(N)=O` (some centres not stated) (H-[Dmt][ξTiq(1-COOH)]WF-NH2) yielded a half-life at 10 µM of 32.2 min. For `Cc1cc(O)cc(C)c1C[C@H](N)C(=O)N1CCc2ccccc2C1C(=O)N[C@@H](Cc1c[nH]c2ccccc12)C(=O)N[C@@H](Cc1ccccc1)[C@H](O)C(N)=O` (some centres not stated), the half-life at 10 µM was > 120 min.

Molecular target: Delta-type opioid receptor (Rattus norvegicus, UniProt P33533)
Sequence (P33533 whole entry): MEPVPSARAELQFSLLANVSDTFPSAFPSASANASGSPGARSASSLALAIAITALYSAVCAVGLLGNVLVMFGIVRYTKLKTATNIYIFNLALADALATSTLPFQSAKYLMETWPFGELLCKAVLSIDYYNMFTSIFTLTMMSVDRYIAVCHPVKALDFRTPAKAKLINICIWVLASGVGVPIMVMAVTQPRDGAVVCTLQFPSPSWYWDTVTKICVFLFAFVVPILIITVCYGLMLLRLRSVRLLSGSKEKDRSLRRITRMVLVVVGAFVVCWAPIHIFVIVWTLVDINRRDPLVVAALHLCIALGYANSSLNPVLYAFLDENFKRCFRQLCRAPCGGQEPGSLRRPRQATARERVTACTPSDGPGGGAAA
Test: Displacement of [3H]DPDPE from rat cortex delta opioid receptor after 2.5 hrs by liquid scintillation counting analysis
`NC(=O)C[C@H](Cc1ccccc1)NC(=O)[C@H](Cc1c[nH]c2ccccc12)NC(=O)[C@@H]1CCCN1C(=O)[C@@H](N)Cc1ccc(O)cc1` showed a Ki of 4110 nM. In the case of `Cc1cc(O)cc(C)c1C[C@H](N)C(=O)N1CCc2ccccc2C1C(=O)N[C@H](CC(=O)N[C@@H](Cc1ccccc1)C(N)=O)Cc1ccccc1` (stereo partly drawn) (H-[Dmt][ξTiq(1-COOH)][β3hF]F-NH2), the Ki is reported as 1 nM. In the case of `Cc1cc(O)cc(C)c1C[C@H](N)C(=O)N1CCc2ccccc2C1C(=O)N[C@@H](Cc1ccccc1)C(=O)N[C@@H](Cc1ccccc1)[C@H](O)C(N)=O` (some centres not stated), the Ki is reported as 1 nM. With `Cc1cc(O)cc(C)c1C[C@H](N)C(=O)N1CCc2ccccc2C1C(=O)N[C@@H](Cc1ccccc1)C(=O)N[C@@H](Cc1ccccc1)[C@@H](O)C(N)=O` (some centres not stated) the Ki was 0.5 nM. With `Cc1cc(O)cc(C)c1C[C@H](N)C(=O)N1CCc2ccccc2C1C(=O)N[C@@H](Cc1c[nH]c2ccccc12)C(=O)N[C@@H](Cc1ccccc1)C(N)=O` (some centres not stated) (H-[Dmt][ξTiq(1-COOH)]WF-NH2) the Ki was 2 nM. In the case of `Cc1cc(O)cc(C)c1C[C@H](N)C(=O)N1CCc2ccccc2C1C(=O)N[C@@H](Cc1c[nH]c2ccccc12)C(=O)N[C@@H](Cc1ccccc1)[C@H](O)C(N)=O` (some centres not stated), the Ki is reported as 0.8 nM.

Molecular target: Mu-type opioid receptor (Rattus norvegicus, UniProt P33535)
Sequence (P33535 whole entry): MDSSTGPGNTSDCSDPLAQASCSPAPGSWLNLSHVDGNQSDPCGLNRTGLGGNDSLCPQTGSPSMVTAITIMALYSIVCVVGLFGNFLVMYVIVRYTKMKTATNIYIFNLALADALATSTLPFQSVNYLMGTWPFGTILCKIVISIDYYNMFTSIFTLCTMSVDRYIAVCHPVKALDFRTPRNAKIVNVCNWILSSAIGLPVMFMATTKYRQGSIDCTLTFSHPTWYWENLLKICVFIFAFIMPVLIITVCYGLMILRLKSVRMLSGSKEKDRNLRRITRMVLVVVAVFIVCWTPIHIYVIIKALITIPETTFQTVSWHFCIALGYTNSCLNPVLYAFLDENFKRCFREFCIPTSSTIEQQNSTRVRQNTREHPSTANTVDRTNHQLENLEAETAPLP
Test: Displacement of [3H]DAMGO from rat cortex mu opioid receptor after 30 mins by liquid scintillation counting analysis
Method in brief: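 Rat cortex membranes prepared in 50 mM Tris pH 7.4, spun 16,500 rpm for 10 min, and incubated 30 min at 37 °C. Competition against [³H]DAMGO. Assay ended by filtration on BSA-soaked GF/B filters. Ki values are means of two experiments.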
`NC(=O)C[C@H](Cc1ccccc1)NC(=O)[C@H](Cc1c[nH]c2ccccc12)NC(=O)[C@@H]1CCCN1C(=O)[C@@H](N)Cc1ccc(O)cc1` gave a Ki of 10 nM. Compound `Cc1cc(O)cc(C)c1C[C@H](N)C(=O)N1CCc2ccccc2C1C(=O)N[C@H](CC(=O)N[C@@H](Cc1ccccc1)C(N)=O)Cc1ccccc1` (stereo partly drawn) (H-[Dmt][ξTiq(1-COOH)][β3hF]F-NH2) has a Ki of 6 nM. With `Cc1cc(O)cc(C)c1C[C@H](N)C(=O)N1CCc2ccccc2C1C(=O)N[C@@H](Cc1ccccc1)C(=O)N[C@@H](Cc1ccccc1)[C@H](O)C(N)=O` (some centres not stated) the Ki was 12 nM. Work on `Cc1cc(O)cc(C)c1C[C@H](N)C(=O)N1CCc2ccccc2C1C(=O)N[C@@H](Cc1ccccc1)C(=O)N[C@@H](Cc1ccccc1)[C@@H](O)C(N)=O` (some centres not stated) yielded a Ki of 15 nM. Work on `Cc1cc(O)cc(C)c1C[C@H](N)C(=O)N1CCc2ccccc2C1C(=O)N[C@@H](Cc1c[nH]c2ccccc12)C(=O)N[C@@H](Cc1ccccc1)C(N)=O` (some centres not stated) (H-[Dmt][ξTiq(1-COOH)]WF-NH2) yielded a Ki of 5 nM. `Cc1cc(O)cc(C)c1C[C@H](N)C(=O)N1CCc2ccccc2C1C(=O)N[C@@H](Cc1c[nH]c2ccccc12)C(=O)N[C@@H](Cc1ccccc1)[C@H](O)C(N)=O` (some centres not stated) gave a Ki of 3 nM.

Molecular target: T1, Delta-type opioid receptor (Homo sapiens, UniProt P41143)
T1 sequence (P41143 whole entry): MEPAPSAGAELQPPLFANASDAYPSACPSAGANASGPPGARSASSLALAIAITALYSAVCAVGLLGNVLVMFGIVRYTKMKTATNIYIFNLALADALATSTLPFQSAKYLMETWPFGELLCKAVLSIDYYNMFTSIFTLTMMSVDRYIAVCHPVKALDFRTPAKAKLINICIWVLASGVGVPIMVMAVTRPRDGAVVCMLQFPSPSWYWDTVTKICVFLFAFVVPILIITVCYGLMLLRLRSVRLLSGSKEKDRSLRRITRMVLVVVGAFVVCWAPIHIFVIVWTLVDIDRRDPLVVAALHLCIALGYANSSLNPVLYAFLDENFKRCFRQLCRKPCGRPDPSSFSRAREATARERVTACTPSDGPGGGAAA
Test: Agonist activity at delta opioid receptor (unknown origin) expressed in CHO cells assessed as change in cell morphology at 3.3 uM measured over 30 mins by label free binding assay relative to DPDPE
Format: cell-based
Method in brief: as §1
With `Cc1cc(O)cc(C)c1C[C@H](N)C(=O)N1CCc2ccccc2C1C(=O)N[C@@H](Cc1ccccc1)C(=O)N[C@@H](Cc1ccccc1)[C@H](O)C(N)=O` (some centres not stated) the Activity was 82%. For `NC(=O)[C@H](Cc1ccccc1)NC(=O)[C@H](Cc1ccccc1)NC(=O)[C@@H]1CCCN1C(=O)[C@@H](N)Cc1ccc(O)cc1` [ENDOMORPHIN 2], the Activity was 52%. In the case of `Cc1cc(O)cc(C)c1C[C@H](N)C(=O)N1CCc2ccccc2C1C(=O)N[C@@H](Cc1ccccc1)C(=O)N[C@@H](Cc1ccccc1)[C@@H](O)C(N)=O` (some centres not stated), the Activity is reported as 22%. In the case of `Cc1cc(O)cc(C)c1C[C@H](N)C(=O)N1CCc2ccccc2C1C(=O)N[C@@H](Cc1c[nH]c2ccccc12)C(=O)N[C@@H](Cc1ccccc1)C(N)=O` (some centres not stated) (H-[Dmt][ξTiq(1-COOH)]WF-NH2), the Activity is reported as 26%. With `Cc1cc(O)cc(C)c1C[C@H](N)C(=O)N1CCc2ccccc2C1C(=O)N[C@@H](Cc1c[nH]c2ccccc12)C(=O)N[C@@H](Cc1ccccc1)[C@H](O)C(N)=O` (some centres not stated) the Activity was 45%.

Molecular target: T1, Delta-type opioid receptor
Test: Agonist activity at delta opioid receptor (unknown origin) expressed in CHO cells assessed as inhibition of forskolin-induced cAMP production at 500 nM after 30 mins by europium cryptate/d2 dye-based FRET analysis relative to DPDPE
Format: functional, cell-based
Method in brief: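 DOR-expressing CHO cells, 20,000/well, exposed to test compound at 500 nM with 4 µM forskolin in PBS containing 1 mM IBMX for 30 min at room temperature. Cells then lysed with Europium cryptate and d2 acceptor reagents for 1 h, and cAMP read by FRET. Expressed as % of the 500 nM DPDPE response, n = 4.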
Compound `Cc1cc(O)cc(C)c1C[C@H](N)C(=O)N1CCc2ccccc2C1C(=O)N[C@@H](Cc1c[nH]c2ccccc12)C(=O)N[C@@H](Cc1ccccc1)C(N)=O` (some centres not stated) (H-[Dmt][ξTiq(1-COOH)]WF-NH2) has an inhibition of 87%. Compound `Cc1cc(O)cc(C)c1C[C@H](N)C(=O)N1CCc2ccccc2C1C(=O)N[C@@H](Cc1c[nH]c2ccccc12)C(=O)N[C@@H](Cc1ccccc1)[C@H](O)C(N)=O` (some centres not stated) has an inhibition of 104%.

Organism: Rattus norvegicus
Test: Selectivity ratio of Ki for rat cortex mu opioid receptor to Ki for rat cortex delta opioid receptor
Method in brief: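 Ki ratio (MOR/DOR), from Ki values that are means of two experiments. MOR: rat cortex homogenized in 50 mM Tris pH 7.4, spun, preincubated 30 min at 37 °C, spun again, then resuspended with bovine serum; displacement of [3H]DAMGO. DOR: 2 nM [3H]DPDPE; 2.5 h at 25 °C; unlabeled DPDPE as competitor. Filtration on GF/B.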
Work on `Cc1cc(O)cc(C)c1C[C@H](N)C(=O)N1CCc2ccccc2C1C(=O)N[C@H](CC(=O)N[C@@H](Cc1ccccc1)C(N)=O)Cc1ccccc1` (stereo partly drawn) (H-[Dmt][ξTiq(1-COOH)][β3hF]F-NH2) yielded a Ratio Ki of 6.
